{"data": "Published values gathered from unrelated publications", "target": "Serine/threonine-protein kinase STK11 (STK11, Homo sapiens, UniProt Q15831)", "Residues used in one study (Q15831 1-433)": "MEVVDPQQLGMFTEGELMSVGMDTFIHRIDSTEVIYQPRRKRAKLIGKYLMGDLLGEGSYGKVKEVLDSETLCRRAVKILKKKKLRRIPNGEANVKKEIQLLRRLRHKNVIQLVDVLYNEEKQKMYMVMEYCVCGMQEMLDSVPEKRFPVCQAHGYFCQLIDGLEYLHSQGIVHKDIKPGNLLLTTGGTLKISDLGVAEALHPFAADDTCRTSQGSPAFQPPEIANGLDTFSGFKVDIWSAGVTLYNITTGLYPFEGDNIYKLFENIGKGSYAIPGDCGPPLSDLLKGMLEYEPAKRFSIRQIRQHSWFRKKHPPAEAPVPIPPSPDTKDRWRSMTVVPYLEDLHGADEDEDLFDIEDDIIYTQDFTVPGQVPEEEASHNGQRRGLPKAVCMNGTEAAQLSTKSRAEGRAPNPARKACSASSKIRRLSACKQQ", "note": "Protocols differ between the studies behind these lines."}
{"SMILES": "CNC(=O)c1ccc(Nc2ncc(C(F)(F)F)c(NCc3nccnc3N(C)S(C)(=O)=O)n2)cc1", "effect on": "cell-free assay", "method": "competition with immobilised ligand", "concentration": "0.1 µM", "quantity": "remaining binding", "value": "100%"}
{"SMILES": "CCCS(=O)(=O)Nc1ccc(F)c(C(=O)c2c[nH]c3ncc(-c4ccc(Cl)cc4)cc23)c1F", "effect on": "enzyme activity", "action": "inhibitor", "concentration": "1 µM", "quantity": "inhibition", "value": "< 10%"}
{"SMILES": "Cc1ccc(C(=O)NCc2ccsc2)cc1C#Cc1cn(C(C)C)c2ncnc(N)c12", "effect on": "enzyme activity", "action": "inhibitor", "concentration": "1 µM", "quantity": "activity vs control", "value": "94%"}
{"SMILES": "O=C1Nc2ccc(Cl)cc2C1=Cc1cc(Cl)c(O)c(Cl)c1", "effect on": "cell-free assay", "concentration": "0.5 µM", "quantity": "remaining signal", "value": "93.1%"}
{"SMILES": "CN(c1ccnc(CNc2nc(Nc3ccc4c(c3)CC(=O)N4)ncc2C(F)(F)F)n1)S(C)(=O)=O", "effect on": "cell-free assay", "method": "competition with immobilised ligand", "concentration": "1 µM", "quantity": "remaining binding", "value": "72%"}
{"SMILES": "FC(F)c1nc2ccccc2n1-c1nc(N2CCOCC2)nc(N2CCOCC2)n1", "effect on": "enzyme activity", "action": "inhibitor", "concentration": "10 µM", "quantity": "remaining activity", "value": "103%"}
{"SMILES": "CC(C)(O)[C@H]1CC[C@H](Nc2ccc3ncc(-c4cccc(C(F)(F)F)c4)n3n2)CC1", "effect on": "enzyme activity", "action": "inhibitor", "concentration": "1 µM", "quantity": "remaining activity", "value": "90.5%"}
{"SMILES": "Cc1cnc(NC2CCOCC2)nc1-n1cnc(C(=O)NC(CN)c2cc(F)cc(Cl)c2)c1 (stereo not shown)", "effect on": "enzyme activity", "action": "inhibitor", "method": "radiometric", "concentration": "1 µM", "quantity": "remaining activity", "value": "104%"}
{"SMILES": "Cc1ccc(C(=O)Nc2ccc(CN3CCN(C)CC3)c(C(F)(F)F)c2)cc1C#Cc1cnc2cccnn12", "effect on": "enzyme activity", "action": "inhibitor", "concentration": "23.5 nM", "quantity": "remaining activity", "value": "96%"}
{"SMILES": "Cc1ccc(Nc2nccc(N(C)c3ccc4c(C)n(C)nc4c3)n2)cc1S(N)(=O)=O", "effect on": "enzyme activity", "action": "inhibitor", "concentration": "0.3 µM", "quantity": "inhibition", "value": "-6%"}
{"SMILES": "Cn1nc(C(F)(F)F)cc1-c1cnc(N2CCc3cc(S(=O)(=O)Nc4c(F)cc(Cl)cc4F)cc(N4CCCC4=O)c32)nc1", "effect on": "cell-free assay", "method": "competition with immobilised ligand", "concentration": "1 µM", "quantity": "remaining binding", "value": "100%"}
{"SMILES": "COc1cc(Nc2cnc(C#N)c(O[C@H](C)CN(C)C)n2)ncc1-c1cnn(C)c1", "effect on": "enzyme activity", "action": "inhibitor", "method": "radiometric", "concentration": "1 µM", "quantity": "remaining activity", "value": "96%"}
{"SMILES": "CNCc1ccccc1-c1csc([C@H](C)Nc2nc(C)nc3cc(OC)c(OC)cc23)c1", "effect on": "cell-free assay", "method": "competition with immobilised ligand", "concentration": "1 µM", "quantity": "remaining binding", "value": "100%"}
{"SMILES": "Nc1ncnc2occ(-c3ccc(NC(=O)Nc4cc(C(F)(F)F)ccc4F)cc3)c12", "effect on": "cell-free assay", "action": "inhibitor", "concentration": "20 µM", "quantity": "remaining signal", "value": "99%"}
{"SMILES": "CNC(=O)c1cc(Oc2ccc(NC(=O)Nc3ccc(Cl)c(C(F)(F)F)c3)cc2)ccn1", "effect on": "cell-free assay", "concentration": "0.5 µM", "quantity": "remaining signal", "value": "104%"}
{"SMILES": "Cc1cc(-n2nc(Cc3cc(F)cc(C(F)(F)F)c3)nc2C)ccc1C(N)=O", "effect on": "cell-free assay", "method": "competition with immobilised ligand", "concentration": "1 µM", "quantity": "remaining binding", "value": "100%"}
{"SMILES": "CC(C)c1ccc(NC(=O)c2cccs2)c(-c2nc3ccccc3[nH]c2=O)c1", "effect on": "enzyme activity", "action": "inhibitor", "concentration": "1 µM", "quantity": "activity vs control", "value": "76%"}
{"SMILES": "C[C@@H]1CN(c2cc(-c3nn(C)c4ccc(OC5(C)CC5)cc34)ncn2)C[C@H](C)O1", "effect on": "cell-free assay", "method": "competition with immobilised ligand", "concentration": "1 µM", "quantity": "remaining binding", "value": "94%"}
{"SMILES": "O=C(Nc1cnn(-c2csc(C(=O)NC3COC3)c2)c1)Nc1c(F)cccc1Cl", "effect on": "enzyme activity", "action": "inhibitor", "concentration": "5 µM", "quantity": "remaining activity", "value": "94.7%"}
{"SMILES": "FC(F)(F)Oc1cccc(-c2cnc3ccc(-c4ccncc4)nn23)c1", "effect on": "enzyme activity", "action": "inhibitor", "method": "radiometric", "concentration": "1 µM", "quantity": "activity vs control", "value": "89%"}
{"SMILES": "FC(F)(F)c1ccc2c(c1)nc(-c1cccnc1)n2C1CC1", "effect on": "cell-free assay", "method": "competition with immobilised ligand", "concentration": "1 µM", "quantity": "remaining binding", "value": "100%"}
{"SMILES": "CCN(CC)CCNC(=O)c1c(C)[nH]c(/C=C2\\C(=O)Nc3ccc(F)cc32)c1C", "effect on": "enzyme activity", "action": "inhibitor", "concentration": "0.3 µM", "quantity": "inhibition", "value": "-11%"}
{"SMILES": "CC(=O)N1CCC(c2ccc(C(=O)NC3=NCCN3)cc2C(F)(F)F)CC1", "effect on": "cell-free assay", "method": "competition with immobilised ligand", "concentration": "1 µM", "quantity": "remaining binding", "value": "71%"}
{"SMILES": "Cc1ccc(-n2nc(C(C)(C)C)cc2NC(=O)Nc2ccc(OCCN3CCOCC3)c3ccccc23)cc1", "effect on": "enzyme activity", "action": "inhibitor", "concentration": "10 µM", "quantity": "inhibition", "value": "10%"}
{"SMILES": "CN1CC(Oc2cnc(C#N)cc2-c2ccn3nc(NC(=O)C4CC4)cc3c2)C1", "effect on": "enzyme activity", "action": "inhibitor", "concentration": "1 µM", "quantity": "inhibition", "value": "-2%"}
